From ChEMBL document CHEMBL4387702, “Design and synthesis novel di-carbonyl analogs of curcumin (DACs) act as potent anti-inflammatory agents against LPS-induced acute lung injury (ALI)” (Eur J Med Chem, 2019) come the findings set out here.

Each structure is given as a SMILES string. Active and inactive are the calls of the source. The calls are words filed in the database; no cut-off is given here.

Data set [1] relates to RAW264.7. In words: Inhibition of MAPK/NFkappaB in ICR mouse RAW264.7 cells assessed as reduction in LPS-induced TNFalpha production at 10 uM pretreated for 0.5 hrs followed by LPS challenge and measured after 24 hrs by ELISA relative to control. Type of data set: cell-based. A general note: In an ELISA, binding on a coated surface is turned into a signal by an enzyme label.

Data set [2] relates to RAW264.7. In words: Cytotoxicity against ICR mouse RAW264.7 cells assessed as effect on cell proliferation at 10 uM after 24 hrs by MTT assay. The class given is cell-based. The following applies: raw264.7, 24 h. (Tetrazolium dyes change colour on reduction, which living cells bring about.)
Data set [3] can be described thus: Inhibition of MAPK/NFkappaB in ICR mouse RAW264.7 cells assessed as reduction in LPS-induced TNFalpha production pretreated for 0.5 hrs followed by LPS challenge and measured after 24 hrs by ELISA. The class given is cell-based.
Data set [4] in a line: Stability in pH 7.4 phosphate buffer assessed as compound decomposition measured up to 25 mins by UV-Vis spectroscopy. The class given is physicochemical. The following applies: pH 7.4, 25 min. The procedure, abridged:
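Compound stability was followed by recording UV-visible absorption spectra in phosphate buffer at pH 7.4.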

The subject of data set [5] is RAW264.7. In words: Inhibition of NFkappaB/MAPK signaling in LPS-induced mouse RAW264.7 cells assessed as down regulation of IkappaB expression at 10 uM preincubated for 0.5 hrs followed by LPS-challenge and measured after 30 mins by immunoblotting analysis. The class given is cell-based. The procedure, abridged:
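RAW 264.7 cells were pretreated with compound for 0.5 h and then stimulated with LPS for 30 min. Lysates were resolved on 10% or 12% SDS-PAGE and transferred to nitrocellulose. Membranes were blocked in TBS (pH 7.6) with 0.05% Tween 20 and 5% milk. Blots were probed for p-p38, p38, p-ERK, ERK, IκBα and GAPDH, detected with HRP secondaries and ECL.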

Data set [6] in a line: Inhibition of MAPK/NFkappaB in ICR mouse RAW264.7 cells assessed as reduction in LPS-induced IL6 production pretreated for 0.5 hrs followed by LPS challenge and measured after 24 hrs by ELISA. The class given is cell-based.
Data set [7] relates to RAW264.7. As to the kind of experiment: Inhibition of MAPK/NFkappaB signaling in ICR mouse RAW264.7 cells assessed as reduction in LPS-induced IL-6 mRNA expression pretreated for 0.5 hrs followed by LPS challenge and measured after 40 mins by TRIZOL reagent-based RT-qPCR analysis. Type of data set: cell-based. The procedure, abridged: (§1)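 RAW 264.7 cells were pretreated with compound for 0.5 h and then activated with LPS. Values were normalized to actin and expressed relative to the LPS group.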
(Real-time PCR tracks product formation cycle by cycle.)

Data set [8] deals with RAW264.7. As to the kind of experiment: Inhibition of MAPK/NFkappaB signaling in ICR mouse RAW264.7 cells assessed as reduction in LPS-induced IL1beta mRNA expression pretreated for 0.5 hrs followed by LPS challenge and measured after 40 mins by TRIZOL reagent-based RT-qPCR analysis. Type of data set: cell-based. An outline of the steps: as §1
The subject of data set [9] is RAW264.7. In words: Inhibition of MAPK/NFkappaB signaling in ICR mouse RAW264.7 cells assessed as reduction in LPS-induced ICAM1 mRNA expression pretreated for 0.5 hrs followed by LPS challenge and measured after 40 mins by TRIZOL reagent-based RT-qPCR analysis. Type of data set: cell-based. An outline of the steps: as §1
Data set [10] concerns Mus musculus. In words: Antiinflammatory activity in C57BL/6 mouse model of LPS-induced acute lung injury assessed as reduction in neutrophil count in BALF at 10 mg/kg, ip administered daily for one week prior to LPS challenge and measured after 6 hrs. The class given is functional, organism-based. An outline of the steps: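 C57BL/6 mice (eight per group) received 10 mg/kg i.p. daily for one week; vehicle was 0.9% saline. They were then challenged with intratracheal LPS at 5 mg/kg and sacrificed 6 h later. Endpoints were lung wet/dry weight ratio and total and neutrophil cell counts in BALF, reported as mean ± SEM, n = 6.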

Data set [11] relates to Mus musculus. In words: Antiinflammatory activity in C57BL/6 mouse model of LPS-induced acute lung injury assessed as reduction of pathological lesions in lung tissue at 10 mg/kg, ip administered daily for one week prior to LPS challenge and measured after 6 hrs by hematoxylin and eosin staining-based light microscopic analysis. The class given is functional, organism-based. The procedure, abridged: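 Lungs were taken 6 h after intratracheal LPS (5 mg/kg) from C57BL/6 mice pretreated at 10 mg/kg i.p. daily for one week. Tissue was fixed, embedded in paraffin, sectioned at 5 µm and stained with H&E. Injury features examined were edema, congestion, septal thickening, infiltration and tissue destruction, assessed by light microscopy.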

In data set [12] the test system is Mus musculus. As to the kind of experiment: Antiinflammatory activity in C57BL/6 mouse model of LPS-induced acute lung injury assessed as reduction of F4/80 macrophage level in lung tissue at 10 mg/kg, ip administered daily for one week prior to LPS challenge measured after 6 hrs by hematoxylin staining-based immunohistochemistry method. The class given is functional, organism-based. An outline of the steps: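 Lungs came from C57BL/6 mice dosed at 10 mg/kg i.p. daily for one week, then given intratracheal LPS 5 mg/kg and harvested at 6 h. Tissue was paraffin-embedded and cut into 5 µm sections. Antigen retrieval used microwaving in 0.01 mol/L citrate (pH 6.0), then 3% H2O2 in methanol for 30 min. Sections took LY-6G or F4/80 primary antibody overnight at 4 °C, secondary at 1:200, DAB development and hematoxylin counterstain.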

In data set [13] the test system is Mus musculus. In words: Antiinflammatory activity in C57BL/6 mouse model of LPS-induced acute lung injury assessed as reduction in TNF-alpha production in serum at 10 mg/kg, ip administered daily for one week prior to LPS challenge and measured after 6 hrs by ELISA. Type of data set: functional, organism-based. An outline of the steps:
(§2)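 In C57BL/6 mice (eight per group), compound was dosed at 10 mg/kg i.p. once daily for a week, with a 0.9% saline vehicle control. LPS 5 mg/kg was given intratracheally and animals were euthanized with chloral hydrate after 6 h. TNF-α and IL-6 in serum and BALF were measured by ELISA. Data are mean ± SEM, n = 6.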

Data set [14] has as its system Mus musculus. In words: Antiinflammatory activity in C57BL/6 mouse model of LPS-induced acute lung injury assessed as reduction in IL-6 production in serum at 10 mg/kg, ip administered daily for one week prior to LPS challenge and measured after 6 hrs by ELISA. Type of data set: functional, organism-based. The procedure, abridged:
as §2

Data set [15] relates to Mus musculus. As to the kind of experiment: Antiinflammatory activity in C57BL/6 mouse model of LPS-induced acute lung injury assessed as reduction in TNF-alpha production in BALF at 10 mg/kg, ip administered daily for one week prior to LPS challenge and measured after 6 hrs by ELISA. The class given is functional, organism-based. The procedure, abridged:
as §2

Data set [16] concerns Mus musculus. In words: Antiinflammatory activity in C57BL/6 mouse model of LPS-induced acute lung injury assessed as reduction in IL-6 mRNA expression in lung tissue at 10 mg/kg, ip administered daily for one week prior to LPS challenge and measured after 6 hrs by TRIZOL reagent-based RT-qPCR analysis. The class given is functional, organism-based. An outline of the steps: (§3)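 Mouse ALI model with eight C57BL/6 mice per group. Compound was given at 10 mg/kg i.p. daily for one week; controls received 0.9% saline. LPS was instilled intratracheally at 5 mg/kg. Mice were euthanized with chloral hydrate 6 h later and lungs collected. Lung mRNA for each target was quantified by real-time qPCR.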

For data set [17], the system named is Mus musculus. In words: Antiinflammatory activity in C57BL/6 mouse model of LPS-induced acute lung injury assessed as reduction in IL1beta mRNA expression in lung tissue at 10 mg/kg, ip administered daily for one week prior to LPS challenge and measured after 6 hrs by TRIZOL reagent-based RT-qPCR analysis. Type of data set: functional, organism-based. An outline of the steps: as §3

Data set [18] has as its system Mus musculus. In words: Antiinflammatory activity in C57BL/6 mouse model of LPS-induced acute lung injury assessed as reduction in VCAM1 mRNA expression in lung tissue at 10 mg/kg, ip administered daily for one week prior to LPS challenge and measured after 6 hrs by TRIZOL reagent-based RT-qPCR analysis. Type of data set: functional, organism-based. An outline of the steps: as §3

In general, inhibition refers to the drop in the measured response relative to a control, in per cent. The term IC50 denotes the concentration that gives 50% inhibition. Consider `COc1cc(/C=C/C(=O)N2CCC/C(=C\c3cc(OC)c(OC)c(OC)c3)C2=O)ccc1O`, for which the inhibition with RAW264.7 [1] lay in the range of 90.9 to 92.5%. Besides, the Activity result in the data set on RAW264.7 [2] was “Non-Toxic”. The values for the 50% inhibitory concentration (IC50) in data set [3] and in [6] were 3.69 µM and 3.68 µM, respectively. In data set [4], the Stability result is listed as “Stable”. Further, the inhibition entry in the data set on RAW264.7 [5], in the data set on RAW264.7 [7], in the data set on RAW264.7 [8] and in the data set on RAW264.7 [9] was “Active” in each case. The outcome with Mus musculus [10], with Mus musculus [11], with Mus musculus [12], in the data set on Mus musculus [13], in the data set on Mus musculus [14] and in the data set with Mus musculus [15] was Active. Further, the outcome in the data set with Mus musculus [16], in the data set with Mus musculus [17] and in the data set on Mus musculus [18] was Active.
As for `COc1cc(/C=C/C(=O)N2CCC/C(=C\c3cc(OC)c(OC)c(OC)c3)C2=O)ccc1OC(C)=O`, in the data set on RAW264.7 [1], the inhibition fell in the range of 90.9 to 92.5%. Also, the Activity entry in the data set on RAW264.7 [2] is “Non-Toxic”. The IC50 was 2.33 µM in data set [3] and 2.4 µM in data set [6]. The Stability result in data set [4] is “Stable”. Also, the inhibition result with RAW264.7 [5], with RAW264.7 [7], in the data set with RAW264.7 [8] and in the data set on RAW264.7 [9] was “Active” in each case. In addition, the outcome in the data set with Mus musculus [10], in the data set on Mus musculus [11], in the data set on Mus musculus [12], in the data set on Mus musculus [13], with Mus musculus [14] and in the data set on Mus musculus [15] was Active. In addition, the result with Mus musculus [16], with Mus musculus [17] and with Mus musculus [18] was Active.
